{
  "source": "ChEMBL document CHEMBL3108739",
  "about": "“Activation and inhibition of thermosensitive TRP channels by voacangine, an alkaloid present in Voacanga africana, an African tree” (J Nat Prod, 2014)",
  "key": {"[1]": {"target": "T1, Transient receptor potential cation channel subfamily A member 1 (Homo sapiens, UniProt O75762)", "T1 sequence (O75762 whole entry)": "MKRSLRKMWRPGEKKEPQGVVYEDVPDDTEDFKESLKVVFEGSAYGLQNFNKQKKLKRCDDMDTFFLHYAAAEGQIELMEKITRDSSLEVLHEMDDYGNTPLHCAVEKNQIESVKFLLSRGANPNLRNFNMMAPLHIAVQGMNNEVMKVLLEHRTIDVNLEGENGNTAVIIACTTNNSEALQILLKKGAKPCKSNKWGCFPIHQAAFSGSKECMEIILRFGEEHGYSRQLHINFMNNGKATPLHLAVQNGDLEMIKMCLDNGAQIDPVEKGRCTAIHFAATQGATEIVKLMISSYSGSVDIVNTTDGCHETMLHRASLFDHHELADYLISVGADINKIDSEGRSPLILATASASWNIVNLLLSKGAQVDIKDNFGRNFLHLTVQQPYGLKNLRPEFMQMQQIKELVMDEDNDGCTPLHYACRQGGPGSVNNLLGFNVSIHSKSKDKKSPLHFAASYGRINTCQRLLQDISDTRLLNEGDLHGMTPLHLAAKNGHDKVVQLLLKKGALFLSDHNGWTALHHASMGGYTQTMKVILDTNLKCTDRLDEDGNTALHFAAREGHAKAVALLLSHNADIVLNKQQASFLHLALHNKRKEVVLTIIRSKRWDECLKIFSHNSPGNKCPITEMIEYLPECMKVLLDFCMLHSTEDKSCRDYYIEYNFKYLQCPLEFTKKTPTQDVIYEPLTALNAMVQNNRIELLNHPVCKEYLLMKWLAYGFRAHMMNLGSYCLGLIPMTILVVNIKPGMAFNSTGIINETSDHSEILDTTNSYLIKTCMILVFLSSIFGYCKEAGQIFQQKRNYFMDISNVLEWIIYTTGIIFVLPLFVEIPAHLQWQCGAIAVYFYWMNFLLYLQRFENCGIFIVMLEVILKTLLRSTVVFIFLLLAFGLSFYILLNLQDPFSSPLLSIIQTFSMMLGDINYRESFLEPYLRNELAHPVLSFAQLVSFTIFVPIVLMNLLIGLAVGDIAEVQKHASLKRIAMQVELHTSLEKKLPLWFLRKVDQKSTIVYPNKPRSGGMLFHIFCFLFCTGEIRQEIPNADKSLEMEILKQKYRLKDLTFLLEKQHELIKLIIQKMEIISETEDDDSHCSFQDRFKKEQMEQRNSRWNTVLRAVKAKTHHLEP", "test": "Agonist activity at TRPA1 isolated from human W138 cells expressed in HEK293T cells assessed as intracellular Ca2+ influx at 100 uM by Fluo-4 AM staining-based fluorescence analysis in presence of antagonist HC-030031", "assay_type": "cell-based", "method_in_brief": "(§1)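 Tetracycline-induced (1 μg/mL) stable hTRPA1 in HEK T-REx cells, Fluo-4 AM loaded (3 μM, 1 h, 37 °C) in HEPES buffer pH 7.4 with probenecid; Ca2+ read at 37 °C. Compound 0.01−100 μM; HC-030031 30 μM pretreated 3 min. Responses as % of 5 μM ionomycin or of 100 μM AITC; TREx cells without TRPA1 as control; n = 4−8.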"}, "[2]": {"target": "Transient receptor potential cation channel subfamily M member 8 (Mus musculus) (UniProt Q8R4D5)", "sequence (Q8R4D5 whole entry)": "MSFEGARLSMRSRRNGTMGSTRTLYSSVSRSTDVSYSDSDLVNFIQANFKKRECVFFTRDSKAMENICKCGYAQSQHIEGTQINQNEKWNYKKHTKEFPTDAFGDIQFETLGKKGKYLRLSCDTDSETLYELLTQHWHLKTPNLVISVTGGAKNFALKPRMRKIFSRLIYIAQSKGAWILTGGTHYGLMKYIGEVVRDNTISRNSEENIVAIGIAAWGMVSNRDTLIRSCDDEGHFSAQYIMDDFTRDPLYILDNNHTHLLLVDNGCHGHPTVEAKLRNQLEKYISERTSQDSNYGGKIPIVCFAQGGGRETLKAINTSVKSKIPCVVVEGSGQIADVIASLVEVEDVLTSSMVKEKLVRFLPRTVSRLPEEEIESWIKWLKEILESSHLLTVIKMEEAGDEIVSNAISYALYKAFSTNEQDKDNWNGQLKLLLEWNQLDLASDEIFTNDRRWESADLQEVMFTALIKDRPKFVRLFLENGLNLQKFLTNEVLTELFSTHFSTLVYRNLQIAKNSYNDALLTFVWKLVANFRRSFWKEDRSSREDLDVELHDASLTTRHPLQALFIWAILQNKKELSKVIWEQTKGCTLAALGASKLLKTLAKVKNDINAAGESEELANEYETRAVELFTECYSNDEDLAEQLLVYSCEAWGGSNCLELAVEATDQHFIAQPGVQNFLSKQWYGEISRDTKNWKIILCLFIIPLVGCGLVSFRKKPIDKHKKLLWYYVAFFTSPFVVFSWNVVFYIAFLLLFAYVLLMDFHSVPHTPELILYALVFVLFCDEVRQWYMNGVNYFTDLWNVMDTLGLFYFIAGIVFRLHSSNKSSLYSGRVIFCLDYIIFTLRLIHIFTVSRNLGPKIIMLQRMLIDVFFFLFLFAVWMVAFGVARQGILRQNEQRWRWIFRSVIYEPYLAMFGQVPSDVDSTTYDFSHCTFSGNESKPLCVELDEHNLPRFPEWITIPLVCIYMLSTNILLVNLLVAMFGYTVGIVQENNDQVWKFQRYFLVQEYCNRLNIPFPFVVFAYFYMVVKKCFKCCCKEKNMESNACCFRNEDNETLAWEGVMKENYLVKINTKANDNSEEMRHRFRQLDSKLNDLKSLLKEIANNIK", "details": "Dorsal root ganglion, HEK T-REx, 100 uM"}, "[3]": {"target": "T2, Transient receptor potential cation channel subfamily V member 1 (Homo sapiens, UniProt Q8NER1)", "T2 sequence (Q8NER1 whole entry)": "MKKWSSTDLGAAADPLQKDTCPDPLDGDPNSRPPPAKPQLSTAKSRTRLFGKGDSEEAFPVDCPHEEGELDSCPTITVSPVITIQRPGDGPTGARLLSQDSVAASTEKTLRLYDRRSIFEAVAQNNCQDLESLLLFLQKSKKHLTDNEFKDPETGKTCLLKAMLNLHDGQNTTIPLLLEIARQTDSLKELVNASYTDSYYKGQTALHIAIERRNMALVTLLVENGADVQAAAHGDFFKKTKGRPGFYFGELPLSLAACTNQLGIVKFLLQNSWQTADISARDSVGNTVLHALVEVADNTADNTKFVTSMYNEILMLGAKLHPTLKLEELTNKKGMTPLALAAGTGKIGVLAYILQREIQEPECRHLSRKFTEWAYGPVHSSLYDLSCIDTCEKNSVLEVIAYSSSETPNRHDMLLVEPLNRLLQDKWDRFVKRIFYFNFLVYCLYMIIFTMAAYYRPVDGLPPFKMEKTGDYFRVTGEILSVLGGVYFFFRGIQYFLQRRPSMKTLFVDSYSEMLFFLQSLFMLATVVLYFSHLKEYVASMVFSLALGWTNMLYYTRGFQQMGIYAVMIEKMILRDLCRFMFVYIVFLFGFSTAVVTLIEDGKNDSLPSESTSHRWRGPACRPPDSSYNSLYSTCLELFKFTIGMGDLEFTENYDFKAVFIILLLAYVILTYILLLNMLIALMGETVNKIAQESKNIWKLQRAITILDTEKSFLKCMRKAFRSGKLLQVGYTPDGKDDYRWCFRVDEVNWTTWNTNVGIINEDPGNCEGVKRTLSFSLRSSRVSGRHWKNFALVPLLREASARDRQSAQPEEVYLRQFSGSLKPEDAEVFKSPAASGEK", "test": "Antagonist activity at human brain TRPV1 expressed in HEK293T cells assessed as inhibition of proton-induced intracellular Ca2+ influx at 10 uM by fluorescence-based assay", "details": "HEK-293T"}, "[4]": {"target": "T2, Transient receptor potential cation channel subfamily V member 1", "test": "Antagonist activity at human brain TRPV1 expressed in HEK293T cells assessed as CAP-induced intracellular Ca2+ influx at 100 uM by Fluo-4 AM staining-based fluorescence analysis", "assay_type": "cell-based", "details": "HEK-293T", "method_in_brief": "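Stable hTRPV1 in HEK293T (G418 selected), Fluo-4 loaded, 37 °C. 100 μM compound alone, or pretreated 3 min before 0.01 μM capsaicin; 10 μM BCTC reference. Data as % of 10 μM capsaicin.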"}, "[5]": {"target": "T3, Transient receptor potential cation channel subfamily V member 2 (Homo sapiens) (UniProt Q9Y5S1)", "T3 sequence (whole entry)": "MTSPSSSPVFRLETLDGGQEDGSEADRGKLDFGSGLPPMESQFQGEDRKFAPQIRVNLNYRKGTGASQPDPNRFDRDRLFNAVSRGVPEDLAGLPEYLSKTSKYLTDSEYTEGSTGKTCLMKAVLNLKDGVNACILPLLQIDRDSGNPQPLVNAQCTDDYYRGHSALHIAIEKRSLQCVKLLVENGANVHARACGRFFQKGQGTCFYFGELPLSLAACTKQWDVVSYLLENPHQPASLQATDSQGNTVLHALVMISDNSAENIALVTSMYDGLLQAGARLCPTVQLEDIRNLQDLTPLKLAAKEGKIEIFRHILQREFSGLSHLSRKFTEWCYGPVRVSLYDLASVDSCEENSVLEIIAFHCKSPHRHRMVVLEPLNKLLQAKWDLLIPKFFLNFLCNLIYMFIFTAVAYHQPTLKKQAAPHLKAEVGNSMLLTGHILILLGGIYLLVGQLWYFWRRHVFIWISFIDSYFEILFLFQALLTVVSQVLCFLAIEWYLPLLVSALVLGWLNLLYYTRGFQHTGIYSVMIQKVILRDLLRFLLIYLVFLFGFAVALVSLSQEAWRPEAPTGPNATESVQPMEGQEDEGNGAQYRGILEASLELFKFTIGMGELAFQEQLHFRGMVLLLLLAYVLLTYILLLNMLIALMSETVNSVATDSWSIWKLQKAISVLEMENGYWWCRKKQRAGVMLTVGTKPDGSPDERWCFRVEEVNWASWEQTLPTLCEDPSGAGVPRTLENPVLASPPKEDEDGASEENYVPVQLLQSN", "test": "Agonist activity at human TRPV2 expressed in HEK293T cells assessed as intracellular Ca2+ influx at 100 uM by Fluo-4 AM staining-based fluorescence analysis", "assay_type": "cell-based", "details": "HEK-293T", "method_in_brief": "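hTRPV2 transiently transfected into HEK293T, seeded 6 h after transfection and used 18 h later. Fluo-4 loading in probenecid-free buffer, 37 °C. Agonist 30 and 40 μM LPC; ruthenium red 5 μM as reference blocker; 100 μM compound given alone or pretreated 3 min. Read-out ΔF/F0 (%).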"}, "[6]": {"target": "T2, Transient receptor potential cation channel subfamily V member 1", "test": "Antagonist activity at human brain TRPV1 expressed in HEK293T cells assessed as inhibition of CAP-induced intracellular Ca2+ influx by fluorescence-based assay", "assay_type": "cell-based, HEK-293T", "method_in_brief": "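hTRPV1-HEK293T, Fluo-4 Ca2+ at 37 °C; antagonist (0.3−100 μM) preincubated 3 min then 0.01 μM capsaicin; DMSO final 0.1−1%. IC50 from dose−inhibition curves; data as % of 10 μM capsaicin.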"}, "[7]": {"target": "T1, Transient receptor potential cation channel subfamily A member 1", "test": "Agonist activity at TRPA1 isolated from human W138 cells expressed in HEK293T cells assessed as intracellular Ca2+ influx at 10 to 100 uM by Fluo-4 AM staining-based fluorescence analysis relative to allylisothiocyanate", "assay_type": "cell-based", "method_in_brief": "as §1"}, "[8]": {"target": "T1, Transient receptor potential cation channel subfamily A member 1", "test": "Agonist activity at TRPA1 isolated from human W138 cells expressed in HEK293T cells assessed as intracellular Ca2+ influx at 100 uM by Fluo-4 AM staining-based fluorescence analysis", "assay_type": "cell-based", "method_in_brief": "as §1"}},
  "note": "pIC50: −log10 of the molar value. Calls of active or inactive are those of the source. No cut-off for these calls is given here.",
  "data": [
    {"molecule": "CC[C@H]1C[C@@H]2CN3CCc4c([nH]c5ccc(OC)cc45)[C@](C(=O)OC)(C2)[C@H]13", "note": "[VOACANGINE]", "values": [
      {"measurement": "Activity", "setting": "[1]", "value": "inactive"},
      {"measurement": "inhibition", "setting": "[2]", "value": "Active"},
      {"measurement": "inhibition", "setting": "[3]", "value": "inactive"},
      {"measurement": "Activity", "setting": "[4]", "value": "Active"},
      {"measurement": "Activity", "setting": "[5]", "value": "inactive"},
      {"measurement": "pIC50", "setting": "[6]", "value": 4.30},
      {"measurement": "inhibition", "setting": "[6]; HEK-293T", "value": "Dose-dependent effect"},
      {"measurement": "Activity", "setting": "[7]", "value": 98, "unit": "%"},
      {"measurement": "Activity", "setting": "[8]", "value": "Active"}
    ]}
  ]
}
